# Active and inactive are the calls of the source. No cut-off for these calls is given here.
# Tests used:
# NCI-H460 [1] = assay: Antimitotic activity against human NCI-H460 cells assessed as accumulation of monopolar spindles at 100 nmol/L incubated for 24 hrs by immunofluorescence analysis; assay type: functional, cell-based
# Procedure, shortened: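 NCI-H460 cells on chamber slides were treated next day for 24 h with inhibitor or 0.1% DMSO vehicle. They were fixed and permeabilized with 4% formaldehyde/Triton X-100 for 5 min at RT, then stained with anti-tubulin and anti-phospho-Ser10 histone H3 (1:500 in PBS/2% BSA) plus DAPI 0.05 µg/mL. Imaged by fluorescence microscopy.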
# NCI-H460 [2] = assay: Antitumor activity against human NCI-H460 cells xenografted in BomTac:NMRI-Foxn1nu mouse assessed as T/C at 10 mg/kg, po administered daily upto 6 weeks relative to control; assay type: functional
# Procedure, shortened: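 Female nude mice bore s.c. HCT 116 (2×10^6 cells), NCI-H460 (1×10^6 cells) or serially transplanted CXB1 tumor pieces. At ~50–100 mm³, mice were randomized into groups of 10 and dosed i.v. (0.1 N HCl/saline) or by gavage (0.5% hydroxyethyl-cellulose) at 10 mL/kg. Calipers read thrice weekly, volume = length×width²×π/6. T/C from median volumes on the last day.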
# [3] = AUC (0 to 24 hrs) in human HCT-116 cells xenografted in BomTac:NMRI-Foxn1nu mouse at 50 mg/kg, po administered once a week upto 6 weeks by HPLC-MS/MS analysis; assay type: ADME, organism-based; conditions: in vivo, 1008 h
structure (smiles),measurement,setting,value
CC[C@@H]1C(=O)N(C)c2cnc(Nc3ccc(C(=O)N[C@H]4CC[C@H](N5CCN(CC6CC6)CC5)CC4)cc3OC)nc2N1C(C)C [VOLASERTIB],Activity,NCI-H460 [1],Active
same,T/C,NCI-H460 [2],6%
same,AUC,[3],44 µM·h

# — ChEMBL document CHEMBL5661977, “BI 6727, a Polo-like kinase inhibitor with improved pharmacokinetic profile and broad antitumor activity” (Clin Cancer Res, 2009)
